Results reported in PMC9026613 (Current Therapeutic Research, Clinical and Experimental, 2022).
Where two headings read alike, the source gives them in different places.

What was measured:
[1] = Pharmacokinetics of dasiglucagon in plasma after IV or SC dosing, Phase I trial; assay type: in vivo, human
Method in brief: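 Single IV doses of 0.03, 0.1, 0.3, 0.6 or 1.5 mg from a 4 mg/mL solution diluted with vehicle, after a fast of ≥8 h. One cohort got 0.6 mg SC into the abdomen by prefilled syringe. Plasma sampled over 4 h (IV) or 5 h (SC). Dose proportionality by log–log power-model regression (90% CI of slope). Absolute bioavailability from a linear model of AUC, SC versus IV 0.6 mg.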

[2] = test system: plasma glucose; assay: Plasma glucose response; assay type: in vivo, human
[3] = test system: healthy volunteers; assay type: in vivo, human
[4] = test system: healthy volunteers; assay: Cardiac repolarization: by-time point analysis of QTcF; assay type: in vivo, human; details: least squares mean
Method in brief: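 Single IV dose of test compound or placebo. Continuous Holter 12-lead ECG with supine rest ≥15 min. Extractions at 45, 30 and 15 min predose and at 5–240 min and 24 h postdose, up to 10 nonoverlapping 10-s replicates per point. Lead II was primary. QTcF=QT/RR^1/3. Analysed in a linear mixed-effects model on ΔQTcF (fixed: time, treatment, interaction; baseline covariate), placebo pooled.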

[5] = test system: healthy volunteers; assay: Concentration-QTc analysis, linear mixed-effects model; assay type: in vivo, human; details: not significant at the 0.1 level
[6] = test system: healthy volunteers; assay: Concentration-QTc analysis, Emax model; assay type: in vivo, human; details: for ΔΔQTcF estimate at geometric mean Cmax: Emax model prediction, mean (90% CI)
Method in brief: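 Placebo-adjusted ΔQTcF for each subject and time point = individual ΔQTcF minus the estimated time effect at that point. ΔΔQTcF predicted at the geometric mean peak concentration per dose.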

[7] = test system: healthy volunteers; assay type: in vivo, human; remark: listed apart in the source
Method in brief: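 Single IV (0.03–1.5 mg) or SC (0.6 mg) dose, or IV placebo. Safety was monitored throughout the study by AE recording, vital signs, clinical laboratory tests, physical examination, 12-lead ECG and injection-site reaction checks. TEAEs were tallied per participant by treatment.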

[8] = test system: healthy volunteers; assay: Antidasiglucagon antibody assessment; parameters: species or system human; details: in vivo
[9] = 0.6 mg single subcutaneous dose, other clinical trials; ref not given; cited from earlier work
[10] = test system: 8 different human cardiac ion channels (including human ether-a-go-go related gene [hERG]); details: 8 channels including hERG; nonclinical studies, ref not given; cited from earlier work
[11] = test system: dogs; details: cardiovascular telemetry; nonclinical studies, ref not given; cited from earlier work
[12] = cited from earlier work
[13] = test system: plasma glucose; details: following insulin-induced hypoglycemia; cited from earlier work

CC(C)C[C@H](NC(=O)[C@H](Cc1c[nH]c2ccccc12)NC(=O)[C@H](CCCCN)NC(=O)[C@@H](NC(=O)[C@H](Cc1ccccc1)NC(=O)[C@H](CCC(=O)O)NC(=O)[C@H](CCC(=O)O)NC(=O)[C@H](C)NC(=O)[C@H](CCCNC(=N)N)NC(=O)[C@H](C)NC(=O)C(C)(C)NC(=O)[C@H](CC(=O)O)NC(=O)[C@H](CC(C)C)NC(=O)[C@H](Cc1ccc(O)cc1)NC(=O)[C@H](CCCCN)NC(=O)[C@H](CO)NC(=O)[C@H](Cc1ccc(O)cc1)NC(=O)[C@H](CC(=O)O)NC(=O)[C@H](CO)NC(=O)[C@@H](NC(=O)[C@H](Cc1ccccc1)NC(=O)[C@@H](NC(=O)CNC(=O)[C@H](CCC(N)=O)NC(=O)[C@H](CO)NC(=O)[C@@H](N)Cc1c[nH]cn1)[C@@H](C)O)[C@@H](C)O)C(C)C)C(=O)N[C@@H](CCC(=O)O)C(=O)N[C@@H](CO)C(=O)N[C@H](C(=O)O)[C@@H](C)O [dasiglucagon]
dose proportionality of AUC and Cmax ([1]; IV dose cohorts 0.03 to 1.5 mg, power model): dose-proportional
half-life ([1]; human, plasma, iv): ~18 min
Cmax ([1]; human, plasma, iv, 0.03 mg): 0.568 nM
Cmax ([1]; human, plasma, iv, 0.1 mg): 2.39 nM
Cmax ([1]; human, plasma, iv, 0.3 mg): 6.46 nM
AUC(0-inf) ([1]; human, plasma, iv, 0.6 mg): 4.63 nM·h
Cmax ([1]; human, plasma, iv, 0.6 mg): 10.2 nM
Cmax ([1]; human, plasma, iv, 1.5 mg): 57.9 nM
AUC(0-inf) ([1]; human, plasma, sc, 0.6 mg): 2.36 nM·h
AUC(0-t) ([1]; human, plasma, sc, 0.6 mg): 2.36 nM·h
Cmax ([1]; human, plasma, sc, 0.6 mg): 1.53 nM
bioavailability ([1]; human, plasma, sc, 0.6 mg): ~51%
half-life ([1]; human, plasma, sc, 0.6 mg): ~30 min
Median time to Cmax, glucose ([2]; IV 0.03 mg): 17.5 min
mean maximum glucose concentration (Cmax, glucose) ([2]; IV 0.03 mg, healthy volunteers): 135 mg/dL
Median time to Cmax, glucose ([2]; IV 1.5 mg): 42.5 min
mean maximum glucose concentration (Cmax, glucose) ([2]; IV 1.5 mg, healthy volunteers): 160 mg/dL
plasma glucose level after subcutaneous dosing ([2]; SC 0.6 mg, healthy volunteers): 172 mg/dL
Mean ΔΔHR ([3]; IV 0.03 mg, 5 minutes postdose (lowest value)): –7.0 bpm
Mean ΔΔHR ([3]; IV 0.6 mg, 24 hours postdose (highest value)): 7.5 bpm
effect on PR interval ([3]; IV 0.03 to 1.5 mg): did not have a clinically relevant effect
effect on QRS duration ([3]; IV 0.03 to 1.5 mg): did not have a clinically relevant effect
mean placebo-corrected change from baseline in heart rate (ΔΔHR) ([3]; all studied IV doses 0.03 to 1.5 mg): < 10 bpm
Mean ΔΔQTcF ([4]; IV 0.03 mg, 40 minutes postdose): -3.4 ms
Mean ΔΔQTcF ([4]; IV 0.1 mg, 180 minutes postdose): 12.3 ms
treatment effect-specific intercept [5]: 0.8 ms
Emax (maximum estimated effect on ΔΔQTcF) ([6]; Emax model, all IV data, P = 0.0137): 3.6 ms
treatment effect–specific intercept ([6]; Emax model, not significant at the 0.1 level): -0.44 ms
ΔΔQTcF estimate at geometric mean Cmax ([6]; IV 0.03 mg, n = 36 overall): 1.61 ms
ΔΔQTcF estimate at geometric mean Cmax ([6]; IV 0.1 mg): 2.61 ms
ΔΔQTcF estimate at geometric mean Cmax ([6]; IV 0.3 mg): 2.93 ms
ΔΔQTcF estimate at geometric mean Cmax ([6]; IV 0.6 mg): 3.01 ms
ΔΔQTcF estimate at geometric mean Cmax ([6]; IV 1.5 mg): 3.13 ms
EC50 ([6]; read-out: amount that produces half the effect of Emax, Emax model, plasma concentration, not significant at the 0.1 level): 0.426 nM
participants who experienced nausea ([7]; 0.6 mg SC cohort): 4 out of 6
participants who vomited ([7]; 0.6 mg SC cohort): 3 out of 6
dizziness ([7]; SC and IV dasiglucagon cohorts): 2 participants
extravasation ([7]; SC and IV dasiglucagon cohorts): 2 participants
headache ([7]; SC and IV dasiglucagon cohorts): 2 participants
nausea ([7]; SC and IV dasiglucagon cohorts): 9 participants
vomiting ([7]; SC and IV dasiglucagon cohorts): 4 participants
ECG-related TEAEs or TEAEs in the system organ class cardiac disorders ([7]; all cohorts): no ECG-related TEAEs
participants reporting treatment-emergent AEs (TEAEs) ([7]; all dasiglucagon cohorts, 14 out of 42): 33.3%
effect on vital signs or safety laboratory parameters ([7]; in vivo): No effect
injection site reactions ([7]; spontaneous pain (0.1 mg IV), hematoma (0.6 mg SC), both mild): Two injection site reactions
cross-reactivity of antibodies to endogenous glucagon [8]: no cross-reactivity
maximum concentrations observed in any clinical trial [9]: 5000 to 6000 pmol/L
effect on human cardiac ion channels in vitro [10]: no effect
potential for QTc prolongation in dogs [11]: no potential for QTc prolongation
stability in aqueous solutions [12]: stable in aqueous solutions
Median time to plasma glucose recovery vs reconstituted lyophilized glucagon [13]: comparable
